Like-named read-outs stand apart in the source and are kept apart here.
Assays:
[1] = tested on: human breast, bladder, and non-small lung cancer cell lines; conditions: read-out: cytotoxic potential; literature data; cited from earlier work
HT29 [2] = experiment: MTT viability test, HT29; assay type: cell-based, human; conditions: read-out: IC50 HT29 MTT
How it was run: (§1)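 Cells were grown in RPMI-1640 with 10% FCS and antibiotics at 37 °C, 5% CO2. Seeding per well was CT26 4 × 10^3, HT-29 1.5 × 10^4, SW480 3 × 10^3 and HCT116 5 × 10^3, with overnight adherence. Test compound came from a 200 mM DMSO stock (≤0.1% DMSO final) and was applied at 0–200 μM for 72 h. Viability was read by MTT or crystal violet, in triplicate.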

CT26 [3] = experiment: Crystal violet; assay type: cell-based, mouse; conditions: read-out: IC50 CT26 CV
How it was run: as §1

SW480 [4] = experiment: Crystal violet; assay type: cell-based, human; conditions: read-out: IC50 SW480 CV
How it was run: as §1

SW480 cells [5] = experiment: Caspase activation, ApoStat flow cytometry, SW480; assay type: cell-based, human; conditions: IC50 dose, 72 h, fluorescence-labeled pan-caspase inhibitor
How it was run: (§2)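 Seeding in six-well plates was HCT116 2 × 10^5/well and SW480 1.5 × 10^5/well. Cells were exposed to test compound (DMSO vehicle, ≤0.1%) for 72 h. They were then stained with the FITC-labelled pan-caspase inhibitor ApoStat according to the manufacturer's protocol. The percentage of caspase-active cells was measured by flow cytometry. Data are representative of three independent experiments.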

HT29 [6] = experiment: Crystal violet; assay type: cell-based, human; conditions: read-out: IC50 HT29 CV
How it was run: as §1

HCT116 [7] = experiment: Crystal violet; assay type: cell-based, human; conditions: read-out: IC50 HCT116 CV
How it was run: as §1

COX-1 = conditions: read-out: IC50(COX-1) literature value; in blood; cited from earlier work
HCT116 [8] = experiment: MTT viability test, HCT116; assay type: cell-based, human; conditions: read-out: IC50 HCT116 MTT
How it was run: as §1

ovine COX-1 = biological target: T1, ovine COX-1 (Ovis aries, UniProt P05979); experiment: COX Fluorescent Inhibitor Screening Assay Kit; assay type: biochemical; conditions: for % inhibition @ 100 μM COX-1: 100 μM compound
T1 sequence (P05979 25-600): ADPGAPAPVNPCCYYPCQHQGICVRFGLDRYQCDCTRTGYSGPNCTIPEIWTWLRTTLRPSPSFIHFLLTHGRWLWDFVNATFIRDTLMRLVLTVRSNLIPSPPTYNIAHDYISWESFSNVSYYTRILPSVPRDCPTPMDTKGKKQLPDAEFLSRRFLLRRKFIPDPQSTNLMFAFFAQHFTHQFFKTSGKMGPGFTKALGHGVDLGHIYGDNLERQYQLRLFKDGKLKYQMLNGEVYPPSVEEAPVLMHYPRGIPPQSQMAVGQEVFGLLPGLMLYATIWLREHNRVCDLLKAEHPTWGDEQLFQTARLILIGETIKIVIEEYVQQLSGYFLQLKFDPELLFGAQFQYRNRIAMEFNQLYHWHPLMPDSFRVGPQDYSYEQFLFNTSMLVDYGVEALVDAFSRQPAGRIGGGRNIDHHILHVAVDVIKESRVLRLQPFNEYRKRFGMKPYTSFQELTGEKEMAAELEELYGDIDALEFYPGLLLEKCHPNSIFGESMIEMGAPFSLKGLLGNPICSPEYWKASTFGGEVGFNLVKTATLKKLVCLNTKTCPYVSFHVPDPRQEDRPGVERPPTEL

CT26 [9] = experiment: MTT viability test, CT26; assay type: cell-based, mouse; conditions: read-out: IC50 CT26 MTT
How it was run: as §1

human COX-2 = biological target: T2, human COX-2 (Homo sapiens, UniProt P35354); experiment: biochemical; assay type: biochemical; conditions: for % inhibition @ 100 μM COX-2: 100 μM compound
T2 sequence (P35354 18-604): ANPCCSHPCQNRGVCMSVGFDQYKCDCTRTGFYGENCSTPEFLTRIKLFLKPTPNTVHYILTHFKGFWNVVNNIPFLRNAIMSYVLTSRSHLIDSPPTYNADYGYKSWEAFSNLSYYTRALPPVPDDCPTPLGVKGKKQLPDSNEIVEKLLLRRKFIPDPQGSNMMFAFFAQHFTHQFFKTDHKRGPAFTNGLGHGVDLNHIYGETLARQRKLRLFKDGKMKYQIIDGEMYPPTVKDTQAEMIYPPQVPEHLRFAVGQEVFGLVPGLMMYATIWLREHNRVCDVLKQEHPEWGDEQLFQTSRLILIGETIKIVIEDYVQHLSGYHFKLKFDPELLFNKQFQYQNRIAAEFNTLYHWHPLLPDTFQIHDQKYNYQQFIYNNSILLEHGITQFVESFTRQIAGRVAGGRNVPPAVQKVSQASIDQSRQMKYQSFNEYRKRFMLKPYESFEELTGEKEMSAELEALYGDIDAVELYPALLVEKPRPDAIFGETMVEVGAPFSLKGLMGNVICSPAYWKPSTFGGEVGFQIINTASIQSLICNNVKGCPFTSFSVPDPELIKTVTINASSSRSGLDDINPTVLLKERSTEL

SW480 [10] = experiment: MTT viability test, SW480; assay type: cell-based, human; conditions: read-out: IC50 SW480 MTT
How it was run: as §1

HCT116 cells [11] = experiment: Caspase activation, ApoStat flow cytometry, HCT116; assay type: cell-based, human; conditions: IC50 dose, 72 h, fluorescence-labeled pan-caspase inhibitor
How it was run: as §2

HCT116 cells [12] = experiment: ROS/RNS production, DHR flow cytometry, HCT116; assay type: cell-based, human; conditions: HCT116, IC50 dose, 72 h
How it was run: (§3)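 HCT116 (2 × 10^5/well) and SW480 (1.5 × 10^5/well) cells in six-well plates were treated with test compound for 72 h. Treatment was in culture medium containing 1 μM dihydrorhodamine 123 (≤0.1% DMSO). Intracellular ROS/RNS was measured as fluorescence by flow cytometry. Data are representative of three independent experiments.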

SW480 cells [13] = experiment: Cell proliferation, CFSE flow cytometry, SW480; assay type: cell-based, human; conditions: SW480, IC50 dose, 72 h
How it was run: (§4)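 HCT116 (2 × 10^5/well) or SW480 (1.5 × 10^5/well) cells were prelabelled with 1 μM CFSE in six-well plates. They were then exposed to test compound in culture medium (≤0.1% DMSO) for 72 h. CFSE dilution was measured by flow cytometry. Data are representative of three independent experiments.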

SW480 cells [14] = experiment: ROS/RNS production, DHR flow cytometry, SW480; assay type: cell-based, human; conditions: SW480, IC50 dose, 72 h
How it was run: as §3

HCT116 cells [15] = experiment: Cell proliferation, CFSE flow cytometry, HCT116; assay type: cell-based, human; conditions: HCT116, IC50 dose, 72 h
How it was run: as §4

Molecule | caspase activation, % SW480 cells (SW480 cells [5]) [%] | caspase activation, % HCT116 cells (HCT116 cells [11]) [%] | IC50 (HT29 [2]; 72 h, COX-2 +) [µM] | IC50 (CT26 [3]; 72 h, COX-2 +) [µM] | IC50 (SW480 [4]; 72 h, COX-2 –) [µM] | IC50 (HT29 [6]; 72 h, COX-2 +) [µM] | IC50 (HCT116 [7]; 72 h, COX-2 –) [µM] | IC50 (HCT116 [8]; 72 h, COX-2 –) [µM] | IC50 (CT26 [9]; 72 h, COX-2 +) [µM] | IC50 (SW480 [10]; 72 h, COX-2 –) [µM] | % inhibition @ 100 μM COX-1 (ovine COX-1; no BSA) [%] | % inhibition @ 100 μM COX-2 (human COX-2; no BSA) [%] | other results
Cc1cccc(Nc2ccccc2C(=O)O)c1C [compound 1, Mefenamic acid, reference compound] | 5.2 | 0.5 | – | – | – | – | – | – | – | – | – | – | IC50 [1]: ~20 µM; IC50 (HT29 [2]; Homo sapiens, HT-29, 72 h): > 200 µM; IC50 (CT26 [3]; Mus musculus, CT26, 72 h): 163 ± 2 µM; IC50 (SW480 [4]; Homo sapiens, SW480, 72 h): 120 ± 6.1 µM; IC50 (HT29 [6]; Homo sapiens, HT-29, 72 h): > 200 µM; IC50 (HCT116 [7]; Homo sapiens, HCT-116, 72 h): 101 ± 6.5 µM; IC50 (COX-1): 1.94 µM; IC50 (HCT116 [8]; Homo sapiens, HCT-116, 72 h): 96.2 ± 7.9 µM; IC50 (ovine COX-1): 0.12 µM; inhibition plateau COX-1 (ovine COX-1; concentration range between 1 and 100 μM): around 60%; inhibition at 100 µM (ovine COX-1; read-out: % inhibition @ 100 μM COX-1): 59%; IC50 (CT26 [9]; Mus musculus, CT26, 72 h): 114 ± 4.2 µM; IC50 COX-2 (human COX-2): no IC50 value could be determined; inhibition at 100 µM (human COX-2; read-out: % inhibition @ 100 μM COX-2): 20%; IC50 (SW480 [10]; Homo sapiens, SW480, 72 h): 104 ± 6.4 µM
N-(1,2-Dicarba-closo-dodecaboran-9-yl)-2-benzoic acid [2c] | – | – | 183 ± 3.7 | 93.3 ± 5.7 | 75.6 ± 4 | > 200 | 83.6 ± 3.8 | 74.6 ± 4.8 | 61.6 ± 0.1 | 77.6 ± 0.1 | – | – | –
N-(1,2-Dicarba-closo-dodecaboran-9-yl)-2-benzonitrile [2b] | 3.2 | 1.1 | 45.6 ± 2.7 | 47.2 ± 2.3 | 24 ± 0.8 | > 200 | 35.5 ± 3.1 | 34.4 ± 1.8 | 38.3 ± 0.4 | 39 ± 1.2 | 32 | 28 | ROS/RNS production (HCT116 cells [12]): increased; cell division rate vs untreated cells (SW480 cells [13]): remarkably lower; ROS/RNS production (SW480 cells [14]): increased; cell division rate vs untreated cells (HCT116 cells [15]): remarkably lower
N-(1,7-Dicarba-closo-dodecaboran-9-yl)-2-benzoic acid [3c] | – | – | 184 ± 4.5 | 160 ± 6.6 | 117 ± 7.9 | > 200 | 147 ± 8.6 | 93.2 ± 7.6 | 76.5 ± 2.8 | 90.6 ± 3.3 | 11 | – | –
N-(1,7-Dicarba-closo-dodecaboran-9-yl)-2-benzonitrile [3b] | 6.8 | 5.6 | 46.4 ± 2.9 | 37.4 ± 1.2 | 24.9 ± 1.8 | 116 ± 2.2 | 31.8 ± 2.3 | 28.2 ± 1.8 | 22.4 ± 1.7 | 23.8 ± 2.1 | 22 | 13 | cell division rate vs untreated cells (SW480 cells [13]): remarkably lower; cell division rate vs untreated cells (HCT116 cells [15]): remarkably lower
N-(1,12-Dicarba-closo-dodecaboran-2-yl)-2-benzoic acid [4c] | – | – | 165 ± 0.3 | 137 ± 3.1 | 76.4 ± 3.5 | > 200 | 77.4 ± 3.4 | 67.6 ± 1.3 | 72.6 ± 4.5 | 77.8 ± 0.4 | 7 | – | –
N-(1,12-Dicarba-closo-dodecaboran-2-yl)-2-benzonitrile [4b] | – | – | > 200 | > 200 | > 200 | > 200 | > 200 | > 200 | > 200 | > 200 | 12 | – | –
Sodium rac-[N-(7,8-dicarba-closo-dodecaboran-6-yl)-2-benzonitrile] [compound 5] | – | – | 141 ± 7.8 | 150 ± 4.9 | 84 ± 3.3 | 182 ± 1.7 | 115 ± 6 | 129 ± 10 | 167 ± 8.8 | 121 ± 4.5 | 83 | 76 | IC50 (ovine COX-1; read-out: IC50 COX-1, no BSA): 40 µM; IC50 (human COX-2; read-out: IC50 COX-2, no BSA): 33 µM

From publication PMC9301635 (ACS Omega, 2022)
